# V1aR counter = agonists of human V1a receptor, primary screen, counter-screen for OXTR agonist project, fluorescence, CHO-V1R cells; Fluo-8 calcium fluorescence, agonist mode; 0% DMSO, 100% 3 nM vasopressin; activation, % at 3 µM; 320,000 tested, 0.25% active;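 active means activation above the mean activation of all tested compounds plus 3 SD, per screening run, cut at about 20% in these data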;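 further: signal is peak over basal fluorescence ratio across a 100 second FLIPR read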
# Target sequence (P37288 whole entry, looked up): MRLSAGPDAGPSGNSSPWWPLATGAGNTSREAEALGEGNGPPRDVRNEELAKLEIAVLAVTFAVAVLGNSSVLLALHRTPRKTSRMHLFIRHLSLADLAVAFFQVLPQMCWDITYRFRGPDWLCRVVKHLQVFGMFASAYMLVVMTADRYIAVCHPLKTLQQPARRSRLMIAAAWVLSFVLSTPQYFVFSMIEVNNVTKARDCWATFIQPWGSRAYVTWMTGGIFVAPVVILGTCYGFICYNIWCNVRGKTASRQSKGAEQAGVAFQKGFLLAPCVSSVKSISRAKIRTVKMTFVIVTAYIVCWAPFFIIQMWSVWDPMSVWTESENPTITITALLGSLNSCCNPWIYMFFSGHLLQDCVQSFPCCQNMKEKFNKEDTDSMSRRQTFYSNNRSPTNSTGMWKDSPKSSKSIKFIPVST
# OX1R antag-1 = antagonists of human orexin 1 receptor (OX1R) | Orexin/Hypocretin receptor type 1 (Homo sapiens), O43613 | OX1R-expressing cells, FRET antagonist read-out | inhibition, % at 6.6 µM | 330,000 tested, 1.8% active | AID 485270, 2010; in the data active means inhibition mostly above about 38%, no sharp cut-off; inactive means mostly below about 40%;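 further: 0% = agonist challenge alone and 100% = reference antagonist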
# OXTR agonist = human OXTR agonists, primary screen, fluorescence, CHO-OTR cells, Fluo-8 calcium; Oxytocin receptor (Homo sapiens), P30559; Fluo-8 calcium fluorescence; normalized: DMSO 0%, oxytocin 100%; activation, % at 3 µM; 320,000 tested, 0.32% active; AID 2435, 2010;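 active means activation above the mean of all tested compounds plus 3 SD, cutoff set per screening run, cut at about 20% in these data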;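 further: peak over basal fluorescence ratio from a 100 s FLIPR kinetic read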
# CHO parental Ca = ATP-evoked calcium signal inhibitors, parental CHO, primary screen, counter-screen for OX1R antagonist project, cell-based, fluorescence, Fluo-8 calcium dye. parental CHO-K1, ATP-induced calcium, Fluo-8 fluorescence. inhibition, % at 5.6 µM. 330,000 tested, 0.63% active. AID 463079, 2010;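 active means inhibition above that plate's mean sample inhibition plus 3 SD, cut at about 26% in these data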;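 further: 0% = ATP-challenged DMSO wells and 100% = DMSO wells without ATP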
#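 Measured by: calcium-sensitive Fluo-8 fluorescence / Test system: CHO parental line / Controls: ATP-challenged DMSO wells low, unchallenged DMSO wells high / Measure: % inhibition / Compound: single nominal dose of 5.6 µM per compound / Replicates: single well per compound, no replicates / Reagent: ATP as calcium-mobilizing challenge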
# OX1R antag-2 = OX1R (HCRTR1) antagonists, primary screen, fluorescence, CHO/OX1R cells, Fluo-8 calcium, orexin A | Orexin/Hypocretin receptor type 1 (Homo sapiens), O43613 | Fluo-8 calcium fluorescence | inhibition, % at 5 µM | 330,000 tested, 0.43% active | AID 434989, 2010;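 active means inhibition above its plate's threshold, mean inhibition of all tested compounds on the plate plus 3 SD, cut at about 37% in these data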;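 further: 0% = orexin A challenge wells and 100% = SB-334867-A antagonist wells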
# OXTR potentiator = human OXTR potentiators, primary screen, fluorescence, CHO-OTR cells, Fluo-8 calcium; AID 2445, 2010; Oxytocin receptor (Homo sapiens), P30559; activation, % at 3 µM; Fluo-8 calcium fluorescence, potentiator mode; 0% = oxytocin EC15, 100% = EC100; 320,000 tested, 0.061% active;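 active means activation above that plate's cutoff, the mean activation of tested compounds plus 3 SD, cut at about 6.6% in these data, passing the limit was not always enough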;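 further: 100% uses oxytocin at 75 nM as the full agonist control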
#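 Measured by – Fluo-8 calcium dye fluorescence · Test system – human OTR in CHO cells · Dosing – one concentration, 3.0 µM compound · Controls – EC15 oxytocin alone as 0%, 75 nM oxytocin as 100% · Evaluation – normalized max/min fluorescence ratio, % activation · Timing – 6 min pre-incubation, 100 s read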
# An asterisk follows results filed as active; . = no result shown. Sampled rows, rich in hits. Any-hit rate of the full collection: about 2.7%.
SMILES,V1aR counter,OX1R antag-1,OXTR agonist,CHO parental Ca,OX1R antag-2,OXTR potentiator
CN(C)c1ccc2nsnc2c1[N+](=O)[O-],0.1,38.6*,0.6,-0.9,-1.9,-3.5
Cc1ccc2nsnc2c1S(=O)(=O)N1CCN(C)CC1,-0.3,39.0,0.1,-1.8,-4.9,-9.2
Cc1ccc(N=Nc2ccc(O)cc2)c(Br)c1,-0.8,3.2,0.3,56.0*,3.6,-13.5
CSc1cccc(NC(=O)Nc2ccc(Cl)cc2)c1,10.3,50.5*,12.6,80.6*,49.3*,-20.2
CCOC(=O)c1sc(NC(=O)c2cc(-c3ccc(C)cc3)nc3ccccc23)c(C#N)c1C,0.0,5.6,2.4,-5.6,-16.8,5.9
CSCC[C@H](NC(=O)N1CCn2c1nc1ccccc12)C(=O)NCc1ccco1,0.8,4.3,-1.9,-21.0,-13.5,1.4
O=C(Nc1nc(-c2cccs2)c(C(=O)C(F)(F)F)s1)c1ccccc1,6.5,59.9*,3.7,-5.9,-26.0,-9.5
CCc1ccc(NC(=O)C2(c3ccccc3)CC2(Cl)Cl)cc1 (configuration not stated),30.4*,12.6,25.4*,14.4,52.3*,-25.1
CN1CCN(S(=O)(=O)c2cccc3nsnc23)CC1,-0.1,40.2*,-0.6,6.8,1.8,0.0
CCCOc1ccc(OC(=O)c2ccc(Br)o2)cc1,64.3*,32.5,42.4*,55.6*,66.9*,-24.0
Cc1ccc(/C=C(\CCC(=O)O)c2nc3ccccc3s2)cc1[N+](=O)[O-],0.9,27.4,0.2,2.0,-6.5,-5.3
COC(=O)[C@]1(C)N[C@H](CN(C)S(=O)(=O)c2ccc(OC(F)(F)F)cc2)[C@@H]2C(=O)N(C)C(=O)[C@@H]21,0.3,5.8,0.0,-17.6,3.5,11.8
Cn1c2ccccc2c2c(=O)oc3ccccc3c21,.,61.3*,.,-5.5,25.1,.
CCCC(=O)Nc1cc(S(=O)(=O)N2CCCCC2)ccc1N1CCOCC1,0.3,2.0,0.9,-14.3,-9.7,0.4
CC(=O)Nc1cccc(NC(=O)CSc2ncc(-c3ccccc3)[nH]2)c1,-1.1,53.3*,-0.1,7.7,10.2,-4.3
Cc1sc2ncnc(NCc3cccs3)c2c1C,5.5,28.3,11.0,36.1*,2.7,-5.4
COc1c(OC(C)=O)ccc(/C=C/c2ccc3ccccc3n2)c1[N+](=O)[O-],2.9,42.2*,2.4,-6.5,1.9,-11.7
O=C1NC[C@@H](Cc2cccc3ccccc23)N(CC2CCCCC2)C1=O,-1.1,33.2,-2.1,6.6,-29.6,-1.6
C(=N\n1cnnc1)/c1ccc(OCc2ccccc2)cc1,-0.4,6.2,-0.5,1.0,-7.2,-6.9
N#Cc1nc(Cc2ccccc2)oc1NCc1cccnc1,0.7,9.9,0.1,-10.6,-13.5,-2.8
COc1ccc(C(=O)CSC2=NS(=O)(=O)c3cc(Cl)ccc3N2)cc1,3.4,61.9*,0.8,-7.1,-10.8,-2.5
Cc1cc(NC(=O)C(C)SCC(=O)Nc2cc(C(F)(F)F)ccc2N2CCOCC2)no1 (configuration not stated),-0.6,28.7,-0.8,-15.5,-24.3,-4.4
CCN(CC)c1ccc(S(=O)(=O)Nc2cc(Cl)ccc2Cl)cc1NC(=S)NC(=O)C1CCCC1,1.3,30.7,-1.2,-11.3,-0.8,-16.8
Cc1cc(C)n(-c2nc(Nc3ccccc3C(F)(F)F)nc(-n3nc(C)cc3C)n2)n1,9.3,59.7,11.7,41.7*,62.5*,-20.9
CCc1ccc(CNC(=O)CCn2ccc3cc(S(=O)(=O)N4CCCC4)ccc32)cc1,0.7,2.9,-2.3,2.2,-19.1,-8.6
SMILES,V1aR counter,OX1R antag-1,OXTR agonist,CHO parental Ca,OX1R antag-2,OXTR potentiator
O=C(COc1cccc(F)c1)N[C@@H](Cc1ccccc1)c1nc2ccccc2[nH]1,1.1,60.6*,-1.6,-12.0,12.1,-9.7
CCOc1cccc(/C=C/c2ccc3cccc(O)c3n2)c1OC,1.4,8.9,1.5,47.8*,27.7,-7.8
Cc1ccc([C@H]2C(C(=O)O)=CC[C@@H](c3ccc(Cl)c(Cl)c3)N2S(=O)(=O)c2ccc(C)cc2)cc1,0.6,17.2,-0.4,-15.5,8.8,-5.0
COc1ccccc1CCNC(=O)C(=O)NCCC1CCCCN1S(=O)(=O)c1ccccc1 (configuration not stated),-1.9,60.0*,-1.8,-30.9,-2.2,-17.5
C[n+]1c(-c2ccccc2)sc([S-])c1-c1ccccc1,3.6,15.1,-2.2,39.5*,-23.4,-5.1
Cc1sc2ncnc(NCCc3ccc(S(N)(=O)=O)cc3)c2c1C,12.2,37.2,9.3,52.7*,20.1,-18.8
COc1cc(C(=O)Nc2nc(-c3cccs3)cs2)cc(OC)c1OC,2.1,48.8*,9.4,-1.3,30.3,-6.9
O=C(Nc1nccs1)[C@@H]1CC=C[C@@H]2CCN(Cc3ccccc3)C(=O)[C@@H]21,6.5,68.2*,0.4,-17.2,5.8,1.1
CCCc1cc(=O)oc2cc(C)cc(OCC(=O)NCCCN3CCCC3=O)c12,-0.6,10.4,-1.4,-16.4,-9.7,-1.5
CCC(=O)C1CCCN(C(=O)CCc2nnc(-c3ccc4c(c3)OCO4)o2)C1 (configuration not stated),2.3,11.6,0.6,-7.7,-10.3,-8.5
O=C(CCCCCN1C(=O)c2cccc3cccc(c23)C1=O)NCCCO,-0.2,52.0*,0.0,5.4,-9.5,-11.5
Nc1nc(Sc2ccc([N+](=O)[O-])cc2[N+](=O)[O-])n[nH]1,6.6,41.7*,-1.8,-5.2,-4.1,-7.9
CCCn1c(C(C)Nc2nc(-c3cc(Cl)c(N)c(Cl)c3)cs2)nc2cc(Cl)c(N3CCCCC3)cc21 (configuration not stated),-0.4,17.4,-0.7,-28.3,-23.4,-7.0
Cc1ccc(OCC(=O)N2N=C(C(F)(F)F)CC2(O)C(C)(C)C)cc1C (configuration not stated),4.8,28.9,6.5,80.0*,29.7,-7.5
Cc1ccc(-n2c(-c3ccccc3)c[n+]3c2CCc2ccccc2-3)c(C)c1,0.1,36.8,-0.5,54.4*,17.4,-1.3
N/C(=N\OC(=O)c1ccc([N+](=O)[O-])cc1)c1cccnc1,0.2,30.2,-1.8,-14.5,-8.7,7.9
CNC(=O)Nc1cccc(C(F)(F)F)c1,1.2,11.4,1.5,-6.6,-6.7,1.6
Cc1ccc(N)cc1O,1.2,38.4*,1.0,-5.3,-10.9,-3.6
O=C(CSc1ncc(-c2ccccc2)[nH]1)Nc1ccccc1,0.4,22.8,0.5,-3.8,3.5,-0.1
